Laboratory results from ChEMBL document CHEMBL1147783, “Synthesis and biological activity of novel 4-phenyl-1,8-naphthyridin-2(1H)-on-3-yl ureas: potent acyl-CoA:cholesterol acyltransferase inhibitor with improved aqueous solubility” (Bioorg Med Chem Lett, 2006).
pIC50: −log10 of the molar value.

Columns and labels:
[1] = target: T1, Sterol O-acyltransferase 1 (Rattus norvegicus, UniProt O70536); test: Inhibitory activity against ACAT in rat macrophages
T1 sequence (O70536 whole entry): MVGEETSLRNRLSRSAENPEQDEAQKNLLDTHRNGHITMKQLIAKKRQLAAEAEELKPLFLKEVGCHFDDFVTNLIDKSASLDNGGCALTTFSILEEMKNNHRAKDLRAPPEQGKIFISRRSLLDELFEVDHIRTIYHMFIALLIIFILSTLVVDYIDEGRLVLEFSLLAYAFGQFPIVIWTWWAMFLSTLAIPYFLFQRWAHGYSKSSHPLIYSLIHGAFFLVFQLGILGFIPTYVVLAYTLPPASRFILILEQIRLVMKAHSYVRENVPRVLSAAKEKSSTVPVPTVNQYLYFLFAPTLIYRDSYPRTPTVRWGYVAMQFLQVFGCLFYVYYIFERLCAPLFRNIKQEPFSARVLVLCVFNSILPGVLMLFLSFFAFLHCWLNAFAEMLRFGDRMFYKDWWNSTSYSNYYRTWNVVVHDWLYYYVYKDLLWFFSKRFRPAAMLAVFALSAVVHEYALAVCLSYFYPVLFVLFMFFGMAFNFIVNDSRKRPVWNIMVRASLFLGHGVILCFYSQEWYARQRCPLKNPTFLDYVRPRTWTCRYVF

[2] = Solubility in phosphate buffer at pH 5.5; type: physicochemical
In short: (§1)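 Solubility was measured at rt in phosphate buffer (5.53% aq citric acid/1.75% aq Na₂HPO₄) adjusted to pH 2.5, 5.5 or 7.4. Dissolved compound was quantified by HPLC.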

[3] = Solubility in phosphate buffer at pH 2.5; type: physicochemical; in short: as §1
[4] = Solubility in phosphate buffer at pH 7.4; type: physicochemical; in short: as §1
[5] = AUC in rabbit administered with 1.0 mg/kg/day for 21 days; type: ADME, organism-based, Oryctolagus cuniculus; conditions: plasma
In short: (§2)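 Rabbits were dosed orally at 1.0 mg/kg/day for 21 days. Blood drug levels gave Cmax and AUC over 0–24 h. Serum total cholesterol was measured under the same regimen and expressed relative to control animals.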

Oryctolagus cuniculus = test: Decrease in serum total cholesterol in rabbit administered with 1.0 mg/kg/day for 21 days compared to control; type: ADME, organism-based; design: scale not given: the % may be the effect or the level left; conditions: in vivo, 504 h; in short: as §2
[6] = Cmax in rabbit administered with 1.0 mg/kg/day for 21 days; type: ADME, organism-based, Oryctolagus cuniculus; design: dose 1 mg/kg/day; conditions: in vivo; in short: as §2
[7] = Cmax in mice administered with 30 mg/kg po; type: ADME, organism-based; design: dose 30 mg/kg, route oral; conditions: mouse, in vivo

| Compound | pIC50 [1] | solubility [2] | solubility [3] | solubility [4] | AUC at 504 h [5] | Activity (Oryctolagus cuniculus) | Cmax [6] | Cmax [7] |
| --- | --- | --- | --- | --- | --- | --- | --- | --- |
| CCCCn1c(=O)c(NC(=O)Nc2c(C(C)C)cc(N)cc2C(C)C)c(-c2cccc(OCCCN3CCCC3)c2)c2cccnc21.Cl.Cl | 6.37 | 0.2 mg/mL | > 1 mg/mL | 0.13 mg/mL |  |  |  |  |
| CCCCn1c(=O)c(NC(=O)Nc2c(C(C)C)cc(N)cc2C(C)C)c(-c2cccc(OCCCN(CC)CC)c2)c2cccnc21.Cl.Cl | 6.34 | 0.69 mg/mL | > 1 mg/mL | 0.64 mg/mL |  |  |  |  |
| CCCCn1c(=O)c(NC(=O)Nc2c(C(C)C)ccc(N)c2C(C)C)c(-c2cccc(OCCCO)c2)c2cccnc21.Cl | 7.37 | 0.019 mg/mL | > 1 mg/mL | 0.017 mg/mL |  |  |  |  |
| CCCCn1c(=O)c(NC(=O)Nc2c(C(C)C)cc(N)cc2C(C)C)c(-c2cccc(OCCCO)c2)c2cccnc21.Cl | 7.68 | 0.014 mg/mL | > 1 mg/mL | 0.01 mg/mL | 0.0398 µg·h/mL | 53% | 0.016 µg/mL | 21.3 µg/mL |
| CCCCn1c(=O)c(NC(=O)Nc2c(C(C)C)ccc(N)c2C(C)C)c(-c2cccc(OC)c2)c2cccnc21.Cl | 7.85 | 0.001 mg/mL | 0.7 mg/mL | 0.001 mg/mL |  |  |  |  |
| CCCCn1c(=O)c(NC(=O)Nc2c(C(C)C)ccnc2C(C)C)c(-c2cccc(OC)c2)c2cccnc21.Cl | 8.27 | 0.019 mg/mL | > 1 mg/mL | 0.005 mg/mL |  |  |  |  |
| CCCCn1c(=O)c(NC(=O)Nc2c(C(C)C)cc(CN)cc2C(C)C)c(-c2cccc(OC)c2)c2cccnc21.Cl | 6.42 | 0.023 mg/mL | 0.22 mg/mL | 0.036 mg/mL |  |  |  |  |

The next lines start with the values.

| pIC50 [1] | solubility [2] | solubility [3] | solubility [4] | AUC at 504 h [5] | Activity (Oryctolagus cuniculus) | Cmax [6] | Cmax [7] | Compound |
| --- | --- | --- | --- | --- | --- | --- | --- | --- |
| 7.96 | < 0.001 mg/mL | < 0.001 mg/mL | < 0.001 mg/mL |  |  |  |  | CCCCn1c(=O)c(NC(=O)Nc2c(C(C)C)cccc2C(C)C)c(-c2cccc(OC)c2)c2cccnc21 |
| 6.17 | 1 mg/mL | > 1 mg/mL | 0.062 mg/mL |  |  |  |  | CCCCn1c(=O)c(NC(=O)Nc2c(C(C)C)cc(CN(CC)CC)cc2C(C)C)c(-c2cccc(OC)c2)c2cccnc21.Cl |
| < 6.00 | 0.032 mg/mL | > 1 mg/mL | 0.03 mg/mL |  |  |  |  | CCCCn1c(=O)c(NC(=O)Nc2c(C(C)C)cc(N)cc2C(C)C)c(-c2cccc(OCCO)c2)c2cccnc21.Cl |
| 7.21 | 0.007 mg/mL | 0.68 mg/mL | 0.005 mg/mL |  |  |  |  | CCCCn1c(=O)c(NC(=O)Nc2c(C(C)C)cc(N)cc2C(C)C)c(-c2cccc(OCCCCO)c2)c2cccnc21.Cl |
| 6.27 | 0.18 mg/mL | > 1 mg/mL | 0.2 mg/mL |  |  |  |  | CCCCn1c(=O)c(NC(=O)Nc2c(C(C)C)cc(N)cc2C(C)C)c(-c2cccc(OCCCN3CCCCC3)c2)c2cccnc21.Cl.Cl |
| 8.08 | 0.001 mg/mL | 0.022 mg/mL | < 0.001 mg/mL |  |  |  |  | CCCCn1c(=O)c(NC(=O)Nc2c(C(C)C)cc(N)cc2C(C)C)c(-c2cccc(OC)c2)c2cccnc21.Cl |
